Legend:
Format in all cases: functional, MT2
[1] = test system: Human immunodeficiency virus 1; test: Antiviral activity against antiretroviral-pretreated PI-resistant Human immunodeficiency virus 1 isolate 29 harboring Gag-SP-1 T375A mutant gene infected in human MT-2 cells by XTT assay relative to wild-type
In short: (§1)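 Patient-derived Gag fragments were pooled as bacterial colonies to keep quasispecies diversity and ligated into the pXXLAI (HIV-1 LAI) backbone. Virus was made by transfecting 293T cells and harvesting supernatant 2 days later. MT-2 cells were infected at 37°C with an inoculum titrated to give an XTT signal-to-noise of 2.5–4.0. Cells were plated into drug dilutions, incubated 5 days at 37°C, and read by XTT absorbance (450−650 nm). EC50 was taken from percent cell death and expressed as fold change versus wild-type LAI.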

[2] = test system: Human immunodeficiency virus 1; test: Antiviral activity against antiretroviral-pretreated PI-resistant Human immunodeficiency virus 1 isolate 6 harboring Gag-SP-1 V370A,S373A and A374T mutant gene infected in human MT-2 cells by XTT assay relative to wild-type; in short: as §1
[3] = test system: Human immunodeficiency virus 1; test: Antiviral activity against Human immunodeficiency virus 1 isolate 8 harboring Gag-SP1 V362I mutant infected in human MT-2 cells by XTT-assay relative to wild-type
In short: (§2)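 Patient Gag-protease (SfoI-XmaI) fragments were ligated into the pXXLAI backbone, with colonies pooled to keep quasispecies. Virus came from 293T transfection, harvested at 2 days. MT-2 infection at 37°C used an input giving XTT signal-to-noise of 2.5–4.0 (≈MOI 0.001). Cells at ≈17,000/well with drug dilutions, 5 days, 37°C; XTT 1 h, A450–650. EC50 from % cell death; fold change vs wild-type LAI.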

[4] = test system: Human immunodeficiency virus 1; test: Antiviral activity against Human immunodeficiency virus 1 isolate 33 harboring Gag-SP1 S368G, V370M and S373T mutant gene infected in human MT-2 cells by XTT assay relative to wild-type; in short: as §2
[5] = test system: Human immunodeficiency virus 1; test: Antiviral activity against Human immunodeficiency virus 1 isolate 1 harboring Gag-SP-1 S368, V370 and deletion at T371 in Gag-SP-1 mutant infected in human MT-2 cells by XTT-assay relative to wild-type; in short: as §2
[6] = test system: Human immunodeficiency virus 1; test: Antiviral activity against antiretroviral-pretreated PI-resistant Human immunodeficiency virus 1 isolate 20 harboring Gag-capsid G357S mutant gene and Gag-SP1 Q369H and I376V mutant gene infected in human MT-2 cells by XTT assay relative to wild-type; in short: as §1
[7] = test system: Human immunodeficiency virus 1; test: Antiviral activity against Human immunodeficiency virus 1 isolate 4 harboring Gag-capsid A146P, V159I, V215L, I223G/V, P255A, E312D and G357S mutant gene and protease L10R, S37N, M46L, I62V, L63P, A71V, V82T, L90M and I93L mutant gene infected in human MT-2 cells by XTT-assay relative to wild-type; in short: as §2

SMILES: C=C(C)[C@@H]1CC[C@]2(C(=O)O)CC[C@]3(C)[C@H](CC[C@@H]4[C@@]5(C)CC[C@H](OC(=O)CC(C)(C)C(=O)O)C(C)(C)[C@@H]5CC[C@]43C)[C@@H]12 [BEVIRIMAT]
- fold change (FC) [1]: >100
- fold change (FC) [2]: >100
- fold change (FC) [3]: >100
- fold change (FC) [4]: >100
- fold change (FC) [5]: 0.6
- fold change (FC) [6]: 2.1
- fold change (FC) [7]: >100
